# Source: ChEMBL document CHEMBL1147605, “Syntheses and biological evaluation of new fluoroquinolone antibacterials containing chiral oxiimino pyrrolidine” (Bioorg Med Chem Lett, 2004)
# Legend:
# Enterococcus sp. = experiment: In vitro antibacterial activity against the Ofloxacin Resistant Enterococcus knothe 101; assay type: functional
# Procedure, shortened: (§1)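 MICs by agar dilution following National Committee for Clinical Laboratory Standards recommendations; all strains obtained from Hoechst.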
# Enterobacter cloacae = experiment: In vitro antibacterial activity against the Enterobacter cloacae 1321 E; assay type: functional
# Escherichia coli [1] = experiment: In vitro antibacterial activity against the Escherichia coli 078; assay type: functional
# Klebsiella = experiment: In vitro antibacterial activity against the Ofloxacin Resistant Klebsiella species 30-92; assay type: functional; procedure, shortened: as §1
# Pseudomonas aeruginosa [2] = experiment: In vitro antibacterial activity against the Ofloxacin Resistant Pseudomonas aeruginosa 279II; assay type: functional; procedure, shortened: as §1
# Pseudomonas aeruginosa [3] = experiment: In vitro antibacterial activity against the Pseudomonas aeruginosa 1592E; assay type: functional
# Pseudomonas aeruginosa [4] = experiment: In vitro antibacterial activity against the Pseudomonas aeruginosa 1771M; assay type: functional
# Salmonella typhimurium = experiment: In vitro antibacterial activity against the Salmonella Typhimurium; assay type: functional, Salmonella enterica subsp. enterica serovar Typhimurium; conditions: Salmonella enterica
# [5] = tested on: Staphylococcus epidermidis; experiment: In vitro antibacterial activity against the Ofloxacin Resistant Staphylococcus epidermidis 291; assay type: functional; procedure, shortened: as §1
# [6] = tested on: Staphylococcus epidermidis; experiment: In vitro antibacterial activity against the Ofloxacin Resistant Staphylococcus epidermidis 319; assay type: functional; procedure, shortened: as §1
# Staphylococcus aureus [7] = experiment: In vitro antibacterial activity against the Ofloxacin Resistant Staphylococcus aureus 179; assay type: functional; procedure, shortened: as §1
# Staphylococcus aureus [8] = experiment: In vitro antibacterial activity against the Ofloxacin Resistant Staphylococcus aureus 293; assay type: functional; procedure, shortened: as §1
# Staphylococcus aureus [9] = experiment: In vitro antibacterial activity against the Ofloxacin Resistant Staphylococcus aureus 303; assay type: functional; procedure, shortened: as §1
# Staphylococcus aureus [10] = experiment: In vitro antibacterial activity against the Methicillin-Resistant Staphylococcus aureus (MRSA) 690 E; assay type: functional; procedure, shortened: as §1
# Staphylococcus aureus [11] = experiment: In vitro antibacterial activity against the Methicillin-Resistant Staphylococcus aureus (MRSA) 692 E; assay type: functional; procedure, shortened: as §1
# Staphylococcus aureus [12] = experiment: In vitro antibacterial activity against the Methicillin-Resistant Staphylococcus aureus (MRSA) 697 E; assay type: functional; procedure, shortened: as §1
# Staphylococcus aureus [13] = experiment: In vitro antibacterial activity against the Methicillin-Resistant Staphylococcus aureus (MRSA) 701 E; assay type: functional; procedure, shortened: as §1
# Staphylococcus aureus [14] = experiment: In vitro antibacterial activity against the Methicillin-Resistant Staphylococcus aureus (MRSA) 705 E; assay type: functional; procedure, shortened: as §1
# Staphylococcus aureus [15] = experiment: In vitro antibacterial activity against the Staphylococcus aureus SG511; assay type: functional
# Streptococcus pyogenes [16] = experiment: In vitro antibacterial activity against the Streptococcus pyogenes 308A; assay type: functional
# Streptococcus pyogenes [17] = experiment: In vitro antibacterial activity against the Streptococcus pyogenes 77A; assay type: functional
# Escherichia coli [18] = experiment: In vitro antibacterial activity against the Escherichia coli DC 2; assay type: functional
# Staphylococcus aureus [19] = experiment: In vitro antibacterial activity against the Staphylococcus aureus 285; assay type: functional
# [20] = Half-life period for the compound was determined in rats at 50 mg/kg dose; assay type: ADME, organism-based; design: dose 50 mg/kg; conditions: rat, in vivo
# [21] = Plasma concentration for the compound was determined in rats at 50 mg/kg dose; assay type: ADME, organism-based; design: dose 50 mg/kg; conditions: rat
# Procedure, shortened: (§2)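 Pharmacokinetics were measured in SD rats given 50mg/kg, reporting Cmax, Tmax, T1/2 and AUC.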
# [22] = Time for maximum plasma concentration reached by compound was determined in rats at 50 mg/kg dose; assay type: ADME, organism-based; design: dose 50 mg/kg; conditions: rat; procedure, shortened: as §2
# [23] = Maximum plasma concentration reached by compound was determined in rats at 50 mg/kg dose; assay type: ADME, organism-based; design: dose 50 mg/kg; conditions: rat; procedure, shortened: as §2
# HepG2 = experiment: Cytotoxicity was determined for the compound in HepG2 cell line; assay type: functional, cell-based; conditions: Homo sapiens
# Staphylococcus aureus [24] = experiment: In vitro antibacterial activity against the Methicillin-Resistant Staphylococcus aureus (MRSA) 707 E; assay type: functional; procedure, shortened: as §1
# V79-4 = experiment: Cytotoxicity was determined for the compound in V79-4 cell line; assay type: functional, cell-based; conditions: Cricetulus griseus
SMILES,MIC (Enterococcus sp.),MIC (Enterobacter cloacae),MIC (Escherichia coli [1]),MIC (Klebsiella),MIC (Pseudomonas aeruginosa [3]),MIC (Pseudomonas aeruginosa [4]),MIC (Salmonella typhimurium),MIC [5],MIC [6],MIC (Staphylococcus aureus [7]),MIC (Staphylococcus aureus [8]),MIC (Staphylococcus aureus [9]),MIC (Staphylococcus aureus [10]),MIC (Staphylococcus aureus [11]),MIC (Staphylococcus aureus [12]),MIC (Staphylococcus aureus [15]),MIC (Streptococcus pyogenes [16]),MIC (Streptococcus pyogenes [17]),MIC (Escherichia coli [18]),MIC (Staphylococcus aureus [19]),further results
CO/N=C1\CN(c2c(F)c(N)c3c(=O)c(C(=O)O)cn(C4CC4)c3c2F)C[C@@]1(C)CN.Cl,0.195 µg/mL,< 0.002 µg/mL,0.004 µg/mL,1.56 µg/mL,0.391 µg/mL,0.195 µg/mL,< 0.002 µg/mL,0.391 µg/mL,0.781 µg/mL,0.195 µg/mL,0.195 µg/mL,0.195 µg/mL,0.004 µg/mL,0.004 µg/mL,0.004 µg/mL,< 0.002 µg/mL,0.049 µg/mL,0.013 µg/mL,0.013 µg/mL,0.004 µg/mL,MIC (Pseudomonas aeruginosa [2]): 3.12 µg/mL; MIC (Staphylococcus aureus [13]): 0.007 µg/mL; MIC (Staphylococcus aureus [14]): 0.007 µg/mL
CO/N=C1\CN(c2cc3c(cc2F)c(=O)c(C(=O)O)cn3C2CC2)CC1(C)CN.Cl (stereo unspecified),–,0.013 µg/mL,0.013 µg/mL,–,0.781 µg/mL,0.391 µg/mL,0.013 µg/mL,–,–,–,–,–,–,–,–,0.007 µg/mL,0.098 µg/mL,0.013 µg/mL,0.025 µg/mL,0.013 µg/mL,–
CO/N=C1\CN(c2c(F)c(N)c3c(=O)c(C(=O)O)cn(C4CC4)c3c2F)C[C@]1(C)CN.Cl,0.013 µg/mL,< 0.002 µg/mL,< 0.002 µg/mL,0.781 µg/mL,0.391 µg/mL,0.195 µg/mL,< 0.002 µg/mL,0.049 µg/mL,0.025 µg/mL,0.013 µg/mL,0.013 µg/mL,0.013 µg/mL,< 0.002 µg/mL,< 0.002 µg/mL,< 0.002 µg/mL,< 0.002 µg/mL,0.004 µg/mL,< 0.002 µg/mL,< 0.002 µg/mL,–,half-life [20]: 6.94 h; AUC [21]: 68800 ng·h/mL; Tmax [22]: 1 h; Cmax [23]: 6670 ng/mL; IC50 (HepG2): 11.6 µg/mL; MIC (Pseudomonas aeruginosa [2]): 3.12 µg/mL; MIC (Staphylococcus aureus [13]): < 0.002 µg/mL; MIC (Staphylococcus aureus [14]): < 0.002 µg/mL; MIC (Staphylococcus aureus [24]): < 0.002 µg/mL; IC50 (V79-4): 0.21 µg/mL
CO/N=C1\CN(c2c(F)cc3c(=O)c(C(=O)O)cn(C4CC4)c3c2Cl)CC1(C)CN.Cl (stereo unspecified),–,0.004 µg/mL,0.007 µg/mL,–,0.781 µg/mL,0.195 µg/mL,0.025 µg/mL,–,–,–,–,–,–,–,–,0.007 µg/mL,0.195 µg/mL,0.025 µg/mL,0.025 µg/mL,0.007 µg/mL,–
CO/N=C1\CN(c2nc3c(cc2F)c(=O)c(C(=O)O)cn3C2CC2)C[C@]1(C)CN.Cl,0.098 µg/mL,0.007 µg/mL,0.025 µg/mL,1.56 µg/mL,1.56 µg/mL,0.781 µg/mL,0.013 µg/mL,0.195 µg/mL,0.391 µg/mL,0.098 µg/mL,0.098 µg/mL,0.098 µg/mL,< 0.002 µg/mL,< 0.002 µg/mL,< 0.002 µg/mL,0.004 µg/mL,0.098 µg/mL,0.013 µg/mL,0.049 µg/mL,0.007 µg/mL,half-life [20]: 4.5 h; AUC [21]: 90800 ng·h/mL; Tmax [22]: 2 h; Cmax [23]: 9060 ng/mL; IC50 (HepG2): 37.3 µg/mL; MIC (Pseudomonas aeruginosa [2]): 6.25 µg/mL; MIC (Staphylococcus aureus [13]): < 0.002 µg/mL; MIC (Staphylococcus aureus [14]): 0.004 µg/mL; MIC (Staphylococcus aureus [24]): < 0.002 µg/mL; IC50 (V79-4): 5.49 µg/mL
O=C(O)c1cn(C2CC2)c2cc(N3CCNCC3)c(F)cc2c1=O [CIPROFLOXACIN],0.781 µg/mL,–,–,1.56 µg/mL,0.195 µg/mL,0.098 µg/mL,–,50 µg/mL,100 µg/mL,12.5 µg/mL,12.5 µg/mL,12.5 µg/mL,0.391 µg/mL,0.391 µg/mL,0.391 µg/mL,0.195 µg/mL,3.12 µg/mL,0.391 µg/mL,0.098 µg/mL,0.781 µg/mL,AUC [21]: 12700 ng·h/mL; Tmax [22]: 0.5 h; IC50 (HepG2): 37.5 µg/mL; MIC (Staphylococcus aureus [13]): 0.391 µg/mL; MIC (Staphylococcus aureus [14]): 0.391 µg/mL; MIC (Staphylococcus aureus [24]): 0.195 µg/mL; IC50 (V79-4): 58.5 µg/mL
